Assay outcomes deposited in PubChem by several laboratories.
In the library only some 2.1% were active in any assay of this set; here they are far more common.
EBI2 antag: EBI2 (human) antagonism; P32249; actives 0.81% (n = 360,000); inhibition, % at 5 µM; AID 651636; EBI2 beta-arrestin recruitment, luminescence, 7a,25-OHC stimulated; in the data active = inhibition above about 38%;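 also: enzyme fragment complementation signal reports receptor beta-arrestin coupling in cells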
CCR6 antagonist: antagonists of human CCR6 receptor; P51684; CHO-K1 CCR6 PathHunter beta-arrestin, luminescence, CCL20-stimulated; inhibition, % at 20 µM; actives 0.49% (n = 340,000);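 active = compounds whose inhibition of the agonist-driven luminescence signal at 20 µM reaches about 50%, limit read from the data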;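 also: cells stimulated with CCL20 at 14 nM final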
m5-HT2A agonist: mouse HTR2A agonism via beta-arrestin recruitment | P35363 | CHO-K1 mHTR2A beta-arrestin complementation, luminescence; percent of 30 µM serotonin response | activation, % at 7.6 µM | actives 0.66% (n = 360,000) | AID 624169;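 active = activation above a run cutoff, the mean activation of all tested compounds plus 3 SD, cut at about 14% in these data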
Target sequence (P35363 whole entry, looked up): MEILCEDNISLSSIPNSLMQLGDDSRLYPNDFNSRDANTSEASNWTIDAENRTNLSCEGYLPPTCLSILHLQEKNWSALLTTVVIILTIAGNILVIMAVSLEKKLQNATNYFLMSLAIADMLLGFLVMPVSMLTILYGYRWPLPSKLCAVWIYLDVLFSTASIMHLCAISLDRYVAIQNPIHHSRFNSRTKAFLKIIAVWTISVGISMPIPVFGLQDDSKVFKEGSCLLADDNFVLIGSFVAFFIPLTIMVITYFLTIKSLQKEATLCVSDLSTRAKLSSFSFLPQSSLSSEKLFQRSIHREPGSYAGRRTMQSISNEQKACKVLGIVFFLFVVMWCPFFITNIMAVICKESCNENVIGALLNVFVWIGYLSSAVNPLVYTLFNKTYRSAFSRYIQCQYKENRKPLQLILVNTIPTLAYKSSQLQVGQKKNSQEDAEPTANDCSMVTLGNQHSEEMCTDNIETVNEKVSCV
APJ antagonist: antagonists of human APJ apelin receptor; inhibition, % at 20 µM; CHO-K1 APJ beta-arrestin complementation, luminescence; P35414; actives 0.32% (n = 330,000);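 active = inhibition above about 40% at 20 µM, limit read from the data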;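 also: cells challenged with 10 nM apelin-13 agonist together with compound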
CXCR6 inh: blocks human CXCR6 beta-arrestin recruitment; O00574; CHO-K1 PathHunter CXCR6 beta-arrestin, luminescence; inhibition, % at 20 µM; actives 0.36% (n = 360,000); in the data active = inhibition above about 34%, passing the limit was not always enough;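 also: antagonist mode with CXCL16 agonist at 10 nM final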
APJ agonist: activates the human apelin receptor APJ. CHO-K1 APJ PathHunter beta-arrestin, luminescence; 0% DMSO wells, 100% apelin. activation, % at 20 µM. actives 0.11% (n = 330,000). P35414;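 active = activation more than six SD over the plate average, tested at 20 µM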
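Assay system – PathHunter CHO-K1 APJ (AGTRL-1) beta-arrestin reporter cells · Compound – one dose, 20 µM compound, 1% DMSO · Timing – compound 90 min 25 °C, reagent 1 h · Measured by – luminescence from split beta-galactosidase complementation, Galacton Star/Emerald II substrate · Measure – beta-arrestin recruitment to APJ as agonist activity, luminescent signal · Benchmarks – DMSO vs Apelin-13 10 nM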
Each line names hits and unclear results; the compound was inactive in the other large screens.

O=C(/C=C/c1cccnc1)/C=C/c1cccnc1	CCR6 antagonist 59 (no result: APJ antagonist, APJ agonist)
CCO[C@@H]1OC(C(=O)N2CCOCC2)=C[C@H](c2ccc(Br)cc2)[C@H]1CCCO	m5-HT2A agonist 18
CCCC(=O)N(C1CC(C)C(C#N)(C#N)C1(C#N)C#N)N(C)C (stereo not drawn)	CCR6 antagonist 94, CXCR6 inh 81
Cc1nn(-c2ccc(Cl)cc2)c(=O)c2ccccc12	none
COC(=O)c1sc(NC(=O)c2ccco2)nc1C	none
COc1ccc(-c2cc(C(=O)N3CCN(C(=O)c4ccccc4F)CC3)[nH]n2)cc1	none
Cn1c2ccc(F)cc2c2nnc(SCCN3CCOCC3)nc21	none
CCOC(=O)C1CCCN(C(=O)c2cc3cc(F)ccc3[nH]2)C1 (stereo not drawn)	none
NC(N)=N/N=C(\N=Nc1ccccc1)c1ccc(Cl)cc1	CCR6 antagonist 63 (no result: APJ antagonist, APJ agonist)
COc1cc(OC)c(NC(=O)c2csc(C)c2)cc1Cl	none
COc1cc(/C=C2\SC(c3ccccc3)=NC2=O)cc(Cl)c1O	CCR6 antagonist 74 (no result: APJ antagonist, APJ agonist)
O=C(NCc1ccc2c(c1)OCO2)c1nc(S(=O)(=O)Cc2ccccc2)ncc1Cl	CCR6 antagonist 63
O=C1C=CC(=O)N1c1cccc(-c2ccccc2)c1	CCR6 antagonist 76, CXCR6 inh 72
O=[N+]([O-])c1ccc(/C=N/N2CCN(Cc3ccccc3)CC2)cc1	none
Cc1cc(/C=N/n2c(COc3ccccc3)nc3ccccc3c2=O)c(O)c([N+](=O)[O-])c1	EBI2 antag 45
CCC(C)[C@@H](NC(=O)OC(C)(C)C)c1nnc(S(=O)(=O)Cc2cccc(C)c2)o1 (stereo partly drawn)	CXCR6 inh 53 (no result: APJ antagonist, APJ agonist)
CN(C)c1ccc(C=c2c3cc([N+](=O)[O-])ccc3n3c2cc(-c2ccccc2)[n+]3C)cc1	CCR6 antagonist 68, CXCR6 inh 49 (no result: APJ antagonist, APJ agonist)
O=C(CSc1nccc(=O)[nH]1)Nc1cccc2ccccc12	none
CC(C)C[C@@H](COCc1ccc([N+](=O)[O-])cc1)N1CCN(C(=O)c2ccc(C(F)(F)F)cc2)CCC1=O	none (no result: CCR6 antagonist, APJ antagonist, APJ agonist)
O=C1C(Cl)=C(Nc2ccc3cn[nH]c3c2)C(=O)c2ccccc21	CCR6 antagonist 78, CXCR6 inh 56 (no result: APJ antagonist, APJ agonist)
CC(=O)N(C1CC(C)C(C#N)(C#N)C1(C#N)C#N)N(C)C (stereo not drawn)	CCR6 antagonist 78
CCOC(=O)CSC1=NC(=O)/C(=C/c2ccc(OC)cc2)S1	CCR6 antagonist 54
COC(=O)C1=C(C(=O)OC)SC(=C2C(=S)C(C)(C)N(C(=O)C(C)C)c3ccccc32)S1	CCR6 antagonist 53
CC(=O)OC[C@]12CC[C@H]3[C@@](C)(CC[C@H]4C(C)(C)CCC[C@]34C)[C@@H]1C[C@H](C1=CC(=O)O[C@@H]1OC(C)=O)O2	APJ agonist 11 (no result: EBI2 antag, CCR6 antagonist, m5-HT2A agonist, CXCR6 inh)
CSc1nc(-c2ccccc2)cn1-c1ccc(NC(C)=O)cc1	none
Cn1c(=O)c2c(nc(Oc3ccccc3Cl)n2C)n(C)c1=O	none (no result: APJ antagonist, APJ agonist)
O=C(O)c1cc(N=Nc2c(O)ccc3ccccc23)cc(C(=O)O)c1	CCR6 antagonist 57 (no result: APJ antagonist, APJ agonist)
CCOC(=O)/C(=C/c1ccc(OC(F)F)cc1)C1=Nn2c(nnc2-c2ccc(Cl)cc2)SC1	EBI2 antag 48 (no result: APJ antagonist, APJ agonist)
COc1ccc(S(=O)(=O)N2CCCCCC2)cc1C(=O)N1CCN(c2ccccc2O)CC1	none
c1ccc2c(-c3cn4ccccc4n3)c[nH]c2c1	none (no result: EBI2 antag, CCR6 antagonist, m5-HT2A agonist, CXCR6 inh)
CCOC(=O)c1c(NC(=O)C(NCCN(C)C)c2ccccc2)sc2c1CCCC2 (stereo not drawn)	CCR6 antagonist 54
Oc1[nH]c2ccc(Br)cc2c1N=NC(=S)N1CCOCC1	EBI2 antag 42
O=C1/C(=C/c2ccc(O)c(O)c2)SC(=S)N1Nc1ccccc1	CCR6 antagonist 61, CXCR6 inh 51 (no result: APJ antagonist, APJ agonist)
Cc1cc(C)c(C)c(S(=O)(=O)ON2C(=O)c3ccccc3C2=O)c1C	CCR6 antagonist 76
COc1ccc(N/N=C(/N=Nc2nc(C)cc(=O)[nH]2)c2ccccc2)cc1	CXCR6 inh 33
CC(=NNC(=S)Nc1ccccc1)c1ccccn1	none (no result: CCR6 antagonist, APJ antagonist, APJ agonist)
COc1cc(N(C)C)ccc1C=c1c2ccccc2n2c1cc(-c1ccccc1)[n+]2C	CCR6 antagonist 65, CXCR6 inh 60 (no result: APJ antagonist, APJ agonist)
CNc1ccc(N=Nc2cccc3ncccc23)cc1	CCR6 antagonist 61, CXCR6 inh 41 (no result: APJ antagonist, APJ agonist)
COC(=O)c1ccccc1NC(=O)N1CCCC1	none
O=C(C1=C[C@@H](c2csc3ccccc23)C[C@@H](OCCCCO)O1)N1CCN(Cc2ccc3c(c2)OCO3)CC1	m5-HT2A agonist 35
CNC[C@@H]1Oc2ccc(NS(=O)(=O)c3ccc(Cl)cc3)cc2C(=O)N([C@H](C)CO)C[C@@H]1C	none
CCOC(=O)/C=C/C(=O)Nc1cccc([N+](=O)[O-])c1	CXCR6 inh 85 (no result: CCR6 antagonist)
CCOC(=O)C1CCCN(c2c(NCCCN(CC)c3ccccc3)c(=O)c2=O)C1 (stereo not drawn)	none
Cc1ccc2oc(=O)c3cc(C(=O)NCCCN4C(C)CCCC4C)sc3c2c1 (stereo not drawn)	none
CC(NC(=O)COc1ccc(S(=O)(=O)N2CCOCC2)cc1)c1ccccc1 (stereo not drawn)	none
COc1ccc([N+](=O)[O-])c(S(=O)(=O)c2ccccc2)n1	CCR6 antagonist 65, CXCR6 inh 59
COC(=O)C1=C(C(=O)OC)SC(=C2C(=S)C(C)(C)N(C(=O)C3CC3)c3ccccc32)S1	CCR6 antagonist 52
Cc1cc(C)c(S(=O)(=O)ON2C(=O)c3ccccc3C2=O)cc1C	CCR6 antagonist 67
CCCCC1CCC(C(=O)Nc2ccc(N3CCOCC3)cc2N2CCOCC2)CC1 (stereo not drawn)	none
COC(=O)[C@H](CC(C)C)NC(=O)/C=C/[C@H]1O[C@@H](n2ccc(=O)[nH]c2=O)[C@H](O)[C@@H]1O	none (no result: CCR6 antagonist, APJ antagonist, APJ agonist)
O=C(c1cc2ccccc2oc1=O)N1CCN(S(=O)(=O)c2ccccc2)CC1	none
COC(/C(=N/O)c1ccc(Cl)cc1)c1ccccc1 (stereo not drawn)	none
O=C1NC[C@H](c2ccccc2)OC(=O)[C@H](Cc2ccc(F)cc2)CC/C=C/C[C@H]1CC(=O)N(CCO)Cc1ccccc1	CXCR6 inh 48 (no result: APJ antagonist, APJ agonist)
COc1ccccc1N1CCN(CCC(=O)Nc2cccc(Cl)c2)CC1	none
CC(=O)OCCCNc1cc(Sc2ccc(Cl)cc2)c2nonc2c1[N+](=O)[O-]	EBI2 antag 68, CCR6 antagonist 104, CXCR6 inh 92 (no result: APJ antagonist, APJ agonist)
COc1ccc(S(=O)(=O)NCC(=O)N(Cc2ccco2)C(C(=O)NC(C)(C)C)C(C)C)cc1 (stereo not drawn)	none
C=CCNc1nc(N2CCCCC2)c(C#N)c2c1CN(Cc1ccccc1)CC2	m5-HT2A agonist 39
Oc1csc(Cc2nc(-c3ccc4ccccc4c3)cs2)n1	CCR6 antagonist 56
